Measurements collected from several papers.
Compare with care: the assays were run in different laboratories.
Cell line: HepG2
Effect on: cell growth or viability

| SMILES | test | setting | IC50 |
| --- | --- | --- | --- |
| Oc1ncnc2cc(Nc3nc(-c4ccc(Br)cc4)cs3)ccc12 | MTT | – | 9.85 µM |
| O=[N+]([O-])c1ccc(Cn2cc(Cn3c4ccccc4c4nc5ccccc5nc43)nn2)cc1 | MTT | 24 h | > 100 µM |
| COc1cc2ncnc(Nc3ccc(F)c(Cl)c3)c2cc1NC(=O)N/N=C/CN1CCOCC1 | MTT | 72 h | 4.42 µM |
| Cc1ccc2nc(-c3ccc([N+](=O)[O-])cc3)n(Cc3ccccc3)c2c1 | MTT | – | 6.74 µM |
| CNC(=O)c1cc(Oc2ccc(NC(=O)Nc3ccc(Cl)c(C(F)(F)F)c3)cc2)ccn1 | MTT | 24 h | 16.9 µM |
| CC1=CC(C)(C)N(Cc2ccccc2)c2ccc(O)cc21 | MTT | 72 h | 20 µM |
| COc1cc2ncnc(Nc3ccc(F)c(Cl)c3)c2cc1NC(=O)N/N=C/c1cccn1CCN1CCCCC1 | MTT | 72 h | 0.05 µM |
| Cc1ccc(-c2ccc(O)cc2)c(C(=C2C=CC(=O)C=C2)c2ccc(O)cc2)c1C#Cc1ccc(O)cc1 | MTT | 48 h | 16.4 µM |
| Cc1ccc2c(Cl)cc(Cl)c(O)c2n1 | MTT | 48 h | > 100 µM |
| Oc1ncnc2cc(Nc3nc(-c4ccc(C(F)(F)F)cc4)cs3)ccc12 | MTT | – | 5.91 µM |
| Cc1cc(C)cc(NC(=O)NNC(=O)c2ccc(Nc3nccc(-c4ccccn4)n3)cc2)c1 | MTT | 24 h | 20.3 µM |
| COc1cccc(-c2nc3ccccc3n2Cc2ccccc2)c1 | MTT | – | 40.7 µM |
| Cc1cc(=O)oc2ccc(-c3cc(-c4ccc(Cl)cc4)nc(N)n3)c(O)c12 | MTT | 72 h | 18.1 µg/mL |
| CC1=C(O)C(=O)C=C2C1=CC=C1[C@@]2(C)CC[C@@]2(C)[C@@H]3C[C@](C)(C(=O)OCCCCCO)CC[C@]3(C)CC[C@]12C | MTT | 48 h | 10.1 µM |
| O=C(N/N=C/CN1CCCC1)Nc1cc2c(Nc3ccc(F)c(Cl)c3)ncnc2cc1O[C@H]1CCOC1 | MTT | 72 h | 2.09 µM |
| Nc1nc(-c2ccc(NC(=O)c3ccc(Cl)c(Cl)c3)cc2F)c[nH]1 | XTT | 24 h | 16.9 µM |
| O=c1cc(-c2ccc(O)c(O)c2)oc2cc(O)cc(O)c12 | WST-1 | 48 h | 15.2 µM |
| COc1cc2ncnc(Nc3ccc(F)c(Cl)c3)c2cc1NC(=O)N/N=C/c1cccn1CCCN(C)C | MTT | 72 h | 0.05 µM |
| O=[N+]([O-])c1cccc(-c2nc3ccccc3[nH]2)c1 | MTT | 48 h | 39 µM |
| Cc1cc(=O)oc2ccc(-c3cc(-c4ccccc4)nc(N)n3)c(O)c12 | MTT | 72 h | > 128 µg/mL |
| CC1(C)CC[C@]2(C(=O)O)CC[C@]3(C)C(=CC[C@@H]4[C@@]5(C)CC[C@H](O)C(C)(C)[C@@H]5CC[C@]43C)[C@@H]2C1 | MTT | 48 h | > 100 µM |
| C=CCn1c(-c2ccc(Cl)c(Cl)c2)nc2ccccc21 | MTT | – | 66.1 µM |
| COc1ccc(Nc2nc(-n3nc(C)cc3C)nc(-n3nc(C)cc3C)n2)cc1 | MTT | 72 h | 5.42 µM |
| COc1cccc2c1C(=O)c1c(O)c3c(c(O)c1C2=O)C[C@@](O)(C(=O)CO)C[C@@H]3O[C@H]1C[C@H](N)[C@H](O)[C@H](C)O1 | MTT | 24 h | 3.6 µM |
| COc1cc2ncnc(Nc3ccc(F)c(Cl)c3)c2cc1NC(=O)N/N=C/c1cccn1CCCN1CCCCC1 | MTT | 72 h | 0.31 µM |

| SMILES | test | setting | IC50 |
| --- | --- | --- | --- |
| Cc1ccc(NC(=O)NNC(=O)c2ccc(Nc3nccc(-c4cccnc4)n3)cc2)cc1 | MTT | 24 h | > 40 µM |
| COc1c(-c2coc3cc4c(cc3c2=O)CC(OC(C)=O)C(C)(C)O4)ccc2c1C=CC(C)(C)O2 (stereo not shown) | WST-1 | 72 h | 124 µM |
| O=C(N/N=C/c1cccn1CCCN1CCOCC1)Nc1cc2c(Nc3ccc(F)c(Cl)c3)ncnc2cc1O[C@H]1CCOC1 | MTT | 72 h | 1.89 µM |
| CC1=C(O)C(=O)C=C2C1=CC=C1[C@@]2(C)CC[C@@]2(C)[C@@H]3C[C@](C)(C(=O)OCCCN4C(=O)C5C=CC=CC5C4=O)CC[C@]3(C)CC[C@]12C (stereo partly shown) | MTT | 48 h | 1.27 µM |
| COC1=C2C[C@@H](C)C[C@H](OC)[C@H](O)[C@@H](C)/C=C(\C)[C@H](OC(N)=O)[C@@H](OC)/C=C\C=C(/C)C(=O)NC(=CC1=O)C2=O | MTT | – | 0.041 µM |
| Cl.Oc1cccc2c1[nH]c1c(C3=CC4(O)CC/C=C\CCCCN5CCC3C3(CC6/C=C\CCCCN6C43)C5)nccc12 (single isomer, unassigned; (+)) | neutral red | 48 h | 1.5 µg/mL |
| CC(C)(C)NC(=O)NNC(=O)c1ccc(Nc2nccc(-c3ccccn3)n2)cc1 | MTT | – | > 40 µM |
| CCN(CC)CCCn1cccc1/C=N/NC(=O)Nc1cc2c(Nc3ccc(F)c(Cl)c3)ncnc2cc1OC | MTT | 72 h | 0.22 µM |
| CC1=C(O)C(=O)C=C2C1=CC=C1[C@@]2(C)CC[C@@]2(C)[C@@H]3C[C@](C)(C(=O)OCCCCCCCO)CC[C@]3(C)CC[C@]12C | MTT | 48 h | 7.21 µM |
| Oc1ncnc2cc(Nc3nc(-c4ccc(Cl)cc4)cs3)ccc12 | MTT | – | 9.36 µM |
| CC(=O)OCCOC(=O)[C@]1(C)CC[C@]2(C)CC[C@]3(C)C4=CC=C5C(=CC(=O)C(O)=C5C)[C@]4(C)CC[C@@]3(C)[C@@H]2C1 | MTT | 48 h | 2.55 µM |
| C[C@H]1O[C@@H](n2cc(F)c(=O)[nH]c2=O)[C@H](O)[C@@H]1O | CCK-8 | 48 h | > 50 µM |
| COc1cc2c(Nc3ccc(NC(=O)c4ccccc4)cc3)ncnc2cc1OCCCN1CCOCC1 | MTS | 48 h | 3.3 µM |
| Cc1ccc2nc(-c3ccc(Cl)c(Cl)c3)[nH]c2c1 | MTT | 48 h | 56.7 µM |
| COc1cc(C2Oc3cc([C@H]4Oc5cc(O)cc(O)c5C(=O)[C@@H]4O)ccc3OC2CO)ccc1O (stereo partly shown) | CCK-8 | 72 h | 24.3 µM |
| O=C(N/N=C/c1cccn1CCCN1CCCCC1)Nc1cc2c(Nc3ccc(F)c(Cl)c3)ncnc2cc1O[C@H]1CCOC1 | MTT | 72 h | 0.52 µM |
| CC1(C)CC[C@]2(C)CC[C@]3(C)C(=CC[C@@H]4[C@@]5(C)CC[C@H](O)C(C)(C)[C@@H]5CC[C@]43C)[C@@H]2C1 | WST-1 | 48 h | 82.8 µM |
| COC(=O)CN=c1scc(-c2ccccc2)n1-c1ccccc1OC | MTT | 72 h | 22.7 µM |
| Oc1cccc(-c2nc3ccccc3[nH]2)c1 | MTT | 48 h | 83 µM |
| CC1=C(O)C(=O)C=C2C1=CC=C1[C@@]2(C)CC[C@@]2(C)[C@@H]3C[C@](C)(C(=O)OCCCOc4ccccc4)CC[C@]3(C)CC[C@]12C | MTT | 48 h | 3.04 µM |
| c1cnc2c(c1)ccc1cccnc12 | MTT | 48 h | > 50 µM |
| CC(=O)O[C@H]1C(=O)[C@@]2(C)[C@H]([C@H](OC(=O)c3ccccc3)[C@]3(O)C[C@H](OC(=O)[C@H](O)[C@@H](NC(=O)c4ccccc4)c4ccccc4)C(C)=C1C3(C)C)[C@]1(OC(C)=O)CO[C@@H]1C[C@@H]2O | MTT | 48 h | 4.75 µM |
| Cc1ccc2c(Br)cc(Br)c(O)c2n1 | MTT | 48 h | > 150 µM |
| C=CCn1c(-c2ccc([N+](=O)[O-])cc2)nc2ccc(C)cc21 | MTT | – | 63.5 µM |
